Experimental data from ChEMBL document CHEMBL3297648, “Diterpenoids from the Chinese liverwort Heteroscyphus tener and their antiproliferative effects” (J Nat Prod, 2014).
pIC50: −log10 of the molar value. Activity calls are given as the source filed them. The calls are words filed in the database; no cut-off is given here.

Legend:
A549 = experiment: Antiproliferative activity against human A549 cells assessed as inhibition of cell viability after 24 hrs by MTT assay; assay type: functional, cell-based; settings: A549, 24 h
Outline: (§1)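 Cells grown to 50–70% confluence (RWPE1 in K-SFM with pituitary extract and EGF; the other lines in RPMI 1640 with 10% FBS), 5% CO2, 37 °C. Treated for 24 h with DMSO vehicle, compounds, or cisplatin as positive control. MTT (5 mg/mL) added for 4 h, formazan dissolved in DMSO, absorbance read at 570 nm. Viability taken relative to untreated cells after blank subtraction, IC50 fitted from % viability, at least three experiments.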

DU-145 [1] = experiment: Cell cycle arrest in human DU145 cells assessed as accumulation at G2/M phase at 10 uM after 24 hrs by propidium iodide staining based flow cytometry (reference value: 10.44%); assay type: functional
[2] = Antiproliferative activity against human RWPE1 cells assessed as inhibition of cell viability after 24 hrs by MTT assay; assay type: cell-based; settings: RWPE-1, 24 h; outline: as §1
PC-3 [3] = experiment: Induction of apoptosis in human PC3 cells assessed as late apoptotic cells at 20 uM after 24 hrs by Annexin V-FITC/propidium iodide staining based flow cytometry (reference value: 7.92%); assay type: functional
Outline: (§2)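 Cells seeded in 6-well plates for 24 h, then given 20 μM for the stated times. Cells were trypsinized, PBS-washed, stained with annexin V-FITC/PI, and analysed immediately by flow cytometry. Means ± SD of three independent experiments; Student's t test against untreated control.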

[4] = molecular target: Breast cancer type 1 susceptibility protein (Homo sapiens) (UniProt P38398); experiment: Inactivation of BRCA1 in human DU145 cells assessed as decline in BRCA1 phosphorylation at Ser1524 at 20 uM by western blot analysis; assay type: cell-based; settings: DU-145
Outline: (§3)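 Cells treated at 20 μM for various times, lysed in RIPA buffer with protease/phosphatase inhibitors, protein quantified by BCA. Equal protein run on 12% SDS-PAGE, transferred to nitrocellulose, blocked 1 h in 5% milk/TBST, primary antibodies overnight at 4 °C, secondary 1:2000 for 45 min, ECL detection on film. GAPDH used as loading control.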

PC-3 [5] = experiment: Induction of apoptosis in human PC3 cells assessed as early apoptotic cells at 20 uM after 4 hrs by Annexin V-FITC/propidium iodide staining based flow cytometry (reference value: 0.79%); assay type: functional; outline: as §2
[6] = Antiproliferative activity against human PC3 cells assessed as inhibition of cell viability after 24 hrs by MTT assay; assay type: functional, cell-based; settings: PC-3, 24 h; outline: as §1
DU-145 [7] = experiment: Increase in H2AX protein expression in human DU145 cells at 20 uM after 2 to 48 hrs by western blot analysis; assay type: functional, cell-based; outline: as §3
PC-3 [8] = experiment: Increase in H2AX protein expression in human PC3 cells at 20 uM after 2 to 48 hrs by western blot analysis; assay type: functional, cell-based; outline: as §3
[9] = Cell cycle arrest at G0/G1 phase in human PC3 cells after 24 hrs by propidium iodide staining based flow cytometry; assay type: functional; settings: PC-3
DU-145 [10] = experiment: Antiproliferative activity against human DU145 cells assessed as inhibition of cell viability at 20 uM pretreated for 1 hr with 5 mM antioxidant NAC measured after 24 hrs by MTT assay; assay type: functional, cell-based
PC-3 [11] = experiment: Induction of ROS generation in human PC3 cells at 20 uM after 6 hrs by DCFH-DA staining based flow cytometry; assay type: functional, cell-based
Outline: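 Cells in RPMI 1640 with 10% FBS, 5% CO2, 37 °C, treated at 50−70% confluence (DMSO vehicle). After exposure, cells were loaded with 10 μM DCFH-DA for 30 min at 37 °C, washed, resuspended in PBS, and read at once by flow cytometry. For NAC runs, cells got 5 mM NAC 1 h before compound. ROS reported as ratio relative to untreated control.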

[12] = Decrease in ChK1 protein expression in human PC3 cells at 20 uM after 2 to 48 hrs by western blot analysis; assay type: functional, cell-based; settings: PC-3; outline: as §3
DU-145 [13] = experiment: Induction of apoptosis in human DU145 cells assessed as cleaved caspase-3 level at 20 uM after 12 hrs by western blot analysis; assay type: functional, cell-based
Outline: (§4)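 Cells exposed to 20 μM for the stated times. Lysis in RIPA plus protease inhibitors, BCA protein assay, equal protein on 12% SDS-PAGE, transfer to nitrocellulose. Blocking in 5% milk/TBST 1 h; primary antibodies overnight at 4 °C; secondary 1:2000 for 45 min; ECL detection. GAPDH served as loading control.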

PC-3 [14] = experiment: Induction of apoptosis in human PC3 cells assessed as increase in caspase-3 activity using Ac-DEVD-AMC as substrate at 20 uM by fluorometric method; assay type: functional, cell-based; settings: TDE = time-dependent effect
Outline: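 Cells treated with 20 μM for the stated times. Pellets lysed on ice 15 min, spun at 14 000g for 15 min at 4 °C. Supernatant assayed in buffer containing CHAPS, 10% glycerol, 2 mM EDTA, 5 mM DTT for 2 h at 37 °C. Fluorescence read at ex 380/em 440 nm.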

DU-145 [15] = experiment: Induction of apoptosis in human DU145 cells assessed as PARP cleavage at 20 uM after 12 hrs by western blot analysis; assay type: functional, cell-based; outline: as §4
[16] = Decrease in Cdk4 protein expression in human DU145 cells after 2 to 48 hrs by western blot analysis; assay type: functional, cell-based; settings: DU-145
Outline: (§5)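 Western blot of cyclin D1, cyclin E, Cdk4 and p21 in PC3 and DU145 lysates. Lysis in RIPA buffer plus protease inhibitors, BCA quantification, 12% SDS-PAGE, nitrocellulose transfer, milk block, primaries overnight at 4 °C, secondary 1:2000 for 45 min, ECL read-out. GAPDH served as loading control.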

[17] = Decrease in cyclin D1 protein expression in human PC3 cells by western blot analysis; assay type: functional, cell-based; settings: PC-3, TDE = time-dependent effect; outline: as §5
DU-145 [18] = experiment: Cell cycle arrest in human DU145 cells assessed as accumulation at G0/G1 phase at 10 uM after 24 hrs by propidium iodide staining based flow cytometry (reference value: 63.34%); assay type: functional
PC-3 [19] = experiment: Induction of apoptosis in human PC3 cells assessed as early apoptotic cells at 20 uM after 8 hrs by Annexin V-FITC/propidium iodide staining based flow cytometry (reference value: 0.79%); assay type: functional; outline: as §2
[20] = Cell cycle arrest in human PC3 cells assessed as accumulation at G2/M phase at 20 uM after 24 hrs by propidium iodide staining based flow cytometry (reference value: 10.43%); assay type: functional; settings: PC-3
[21] = Cell cycle arrest in human PC3 cells assessed as accumulation at S phase at 10 uM after 24 hrs by propidium iodide staining based flow cytometry (reference value: 22.07%); assay type: functional; settings: PC-3
K562 = experiment: Antiproliferative activity against human K562 cells assessed as inhibition of cell viability after 24 hrs by MTT assay; assay type: functional, cell-based; settings: K562, 24 h; outline: as §1
DU-145 [22] = experiment: Cell cycle arrest in human DU145 cells assessed as accumulation at S phase at 20 uM after 24 hrs by propidium iodide staining based flow cytometry (reference value: 25.94%); assay type: functional
DU-145 [23] = experiment: Cell cycle arrest at G0/G1 phase in human DU145 cells after 24 hrs by propidium iodide staining based flow cytometry; assay type: functional
[24] = Decrease in cyclin E protein expression in human PC3 cells by western blot analysis; assay type: functional, cell-based; settings: PC-3, TDE = time-dependent effect; outline: as §5
[25] = molecular target: Serine/threonine-protein kinase ATR (Homo sapiens) (UniProt Q13535); experiment: Activation of ATR in human PC3 cells assessed as ChK1 phosphorylation at Ser296 at 20 uM after 12 hrs by western blot analysis; assay type: cell-based; settings: PC-3; outline: as §3
Chain of Serine/threonine-protein kinase ATR (Homo sapiens) (Q13535 whole entry, looked up): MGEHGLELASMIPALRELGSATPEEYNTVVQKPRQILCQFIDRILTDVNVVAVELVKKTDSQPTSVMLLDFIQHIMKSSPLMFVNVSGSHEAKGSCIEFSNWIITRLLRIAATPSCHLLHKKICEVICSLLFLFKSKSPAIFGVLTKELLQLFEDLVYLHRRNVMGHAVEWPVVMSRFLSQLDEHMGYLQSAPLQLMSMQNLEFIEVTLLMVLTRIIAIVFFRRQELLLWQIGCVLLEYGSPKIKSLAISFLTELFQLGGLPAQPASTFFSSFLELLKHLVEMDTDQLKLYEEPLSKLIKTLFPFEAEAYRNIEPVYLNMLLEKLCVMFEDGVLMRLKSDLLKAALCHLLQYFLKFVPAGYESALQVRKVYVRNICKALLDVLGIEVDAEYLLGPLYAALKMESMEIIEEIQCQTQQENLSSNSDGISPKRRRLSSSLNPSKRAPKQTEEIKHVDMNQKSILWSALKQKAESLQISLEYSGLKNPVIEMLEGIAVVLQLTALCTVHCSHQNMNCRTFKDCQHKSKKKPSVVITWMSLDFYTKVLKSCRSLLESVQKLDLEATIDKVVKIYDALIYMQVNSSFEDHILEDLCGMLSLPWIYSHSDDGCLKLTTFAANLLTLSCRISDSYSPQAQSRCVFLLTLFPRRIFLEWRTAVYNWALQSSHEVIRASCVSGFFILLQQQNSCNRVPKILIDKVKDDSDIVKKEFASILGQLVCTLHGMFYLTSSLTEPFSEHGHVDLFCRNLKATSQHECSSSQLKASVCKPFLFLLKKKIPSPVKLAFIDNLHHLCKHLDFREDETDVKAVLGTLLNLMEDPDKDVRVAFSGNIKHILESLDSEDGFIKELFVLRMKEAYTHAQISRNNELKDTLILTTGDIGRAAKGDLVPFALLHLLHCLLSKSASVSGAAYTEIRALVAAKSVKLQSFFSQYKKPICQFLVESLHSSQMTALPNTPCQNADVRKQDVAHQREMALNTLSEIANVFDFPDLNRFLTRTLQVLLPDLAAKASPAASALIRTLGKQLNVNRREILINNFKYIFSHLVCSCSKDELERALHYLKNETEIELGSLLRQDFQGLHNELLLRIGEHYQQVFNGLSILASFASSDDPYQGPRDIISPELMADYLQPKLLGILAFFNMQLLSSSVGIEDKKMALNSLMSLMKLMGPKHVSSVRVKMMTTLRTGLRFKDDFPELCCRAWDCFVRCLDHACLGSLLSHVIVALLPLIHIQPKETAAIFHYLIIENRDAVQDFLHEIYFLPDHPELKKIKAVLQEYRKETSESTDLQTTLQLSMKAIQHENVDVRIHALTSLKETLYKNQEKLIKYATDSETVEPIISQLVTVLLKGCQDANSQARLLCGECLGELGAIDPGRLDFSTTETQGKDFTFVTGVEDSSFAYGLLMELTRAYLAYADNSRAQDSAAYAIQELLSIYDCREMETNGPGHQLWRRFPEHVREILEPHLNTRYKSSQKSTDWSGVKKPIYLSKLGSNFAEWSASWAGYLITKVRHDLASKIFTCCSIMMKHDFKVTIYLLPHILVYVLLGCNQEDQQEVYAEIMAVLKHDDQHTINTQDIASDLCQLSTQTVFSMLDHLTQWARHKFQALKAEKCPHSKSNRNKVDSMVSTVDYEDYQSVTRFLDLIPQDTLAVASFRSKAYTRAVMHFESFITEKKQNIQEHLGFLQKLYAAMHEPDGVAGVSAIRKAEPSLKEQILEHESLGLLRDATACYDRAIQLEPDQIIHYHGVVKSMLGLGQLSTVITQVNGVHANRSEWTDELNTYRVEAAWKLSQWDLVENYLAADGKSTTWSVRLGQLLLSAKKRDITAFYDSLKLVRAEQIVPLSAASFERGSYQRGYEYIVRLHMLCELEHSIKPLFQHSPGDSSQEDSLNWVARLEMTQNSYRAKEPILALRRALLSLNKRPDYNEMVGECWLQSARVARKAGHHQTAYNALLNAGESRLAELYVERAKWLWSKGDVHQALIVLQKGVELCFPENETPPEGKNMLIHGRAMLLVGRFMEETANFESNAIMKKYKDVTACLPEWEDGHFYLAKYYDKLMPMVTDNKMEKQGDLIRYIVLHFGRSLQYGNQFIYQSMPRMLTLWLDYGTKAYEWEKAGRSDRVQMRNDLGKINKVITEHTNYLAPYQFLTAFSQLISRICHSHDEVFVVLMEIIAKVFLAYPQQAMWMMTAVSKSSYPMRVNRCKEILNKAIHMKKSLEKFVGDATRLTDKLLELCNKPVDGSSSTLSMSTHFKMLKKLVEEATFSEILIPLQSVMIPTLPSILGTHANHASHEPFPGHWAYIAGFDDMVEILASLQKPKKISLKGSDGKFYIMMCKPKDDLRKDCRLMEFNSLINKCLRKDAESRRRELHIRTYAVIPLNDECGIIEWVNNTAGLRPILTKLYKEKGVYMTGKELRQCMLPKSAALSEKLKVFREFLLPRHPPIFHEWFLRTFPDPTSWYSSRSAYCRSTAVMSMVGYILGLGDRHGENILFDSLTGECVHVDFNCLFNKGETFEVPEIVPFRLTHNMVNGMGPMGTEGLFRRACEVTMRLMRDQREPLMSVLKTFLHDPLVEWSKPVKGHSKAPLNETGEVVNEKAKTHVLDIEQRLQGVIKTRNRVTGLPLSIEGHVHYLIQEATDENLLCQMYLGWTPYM

Chain of Breast cancer type 1 susceptibility protein (Homo sapiens) (P38398 whole entry, looked up): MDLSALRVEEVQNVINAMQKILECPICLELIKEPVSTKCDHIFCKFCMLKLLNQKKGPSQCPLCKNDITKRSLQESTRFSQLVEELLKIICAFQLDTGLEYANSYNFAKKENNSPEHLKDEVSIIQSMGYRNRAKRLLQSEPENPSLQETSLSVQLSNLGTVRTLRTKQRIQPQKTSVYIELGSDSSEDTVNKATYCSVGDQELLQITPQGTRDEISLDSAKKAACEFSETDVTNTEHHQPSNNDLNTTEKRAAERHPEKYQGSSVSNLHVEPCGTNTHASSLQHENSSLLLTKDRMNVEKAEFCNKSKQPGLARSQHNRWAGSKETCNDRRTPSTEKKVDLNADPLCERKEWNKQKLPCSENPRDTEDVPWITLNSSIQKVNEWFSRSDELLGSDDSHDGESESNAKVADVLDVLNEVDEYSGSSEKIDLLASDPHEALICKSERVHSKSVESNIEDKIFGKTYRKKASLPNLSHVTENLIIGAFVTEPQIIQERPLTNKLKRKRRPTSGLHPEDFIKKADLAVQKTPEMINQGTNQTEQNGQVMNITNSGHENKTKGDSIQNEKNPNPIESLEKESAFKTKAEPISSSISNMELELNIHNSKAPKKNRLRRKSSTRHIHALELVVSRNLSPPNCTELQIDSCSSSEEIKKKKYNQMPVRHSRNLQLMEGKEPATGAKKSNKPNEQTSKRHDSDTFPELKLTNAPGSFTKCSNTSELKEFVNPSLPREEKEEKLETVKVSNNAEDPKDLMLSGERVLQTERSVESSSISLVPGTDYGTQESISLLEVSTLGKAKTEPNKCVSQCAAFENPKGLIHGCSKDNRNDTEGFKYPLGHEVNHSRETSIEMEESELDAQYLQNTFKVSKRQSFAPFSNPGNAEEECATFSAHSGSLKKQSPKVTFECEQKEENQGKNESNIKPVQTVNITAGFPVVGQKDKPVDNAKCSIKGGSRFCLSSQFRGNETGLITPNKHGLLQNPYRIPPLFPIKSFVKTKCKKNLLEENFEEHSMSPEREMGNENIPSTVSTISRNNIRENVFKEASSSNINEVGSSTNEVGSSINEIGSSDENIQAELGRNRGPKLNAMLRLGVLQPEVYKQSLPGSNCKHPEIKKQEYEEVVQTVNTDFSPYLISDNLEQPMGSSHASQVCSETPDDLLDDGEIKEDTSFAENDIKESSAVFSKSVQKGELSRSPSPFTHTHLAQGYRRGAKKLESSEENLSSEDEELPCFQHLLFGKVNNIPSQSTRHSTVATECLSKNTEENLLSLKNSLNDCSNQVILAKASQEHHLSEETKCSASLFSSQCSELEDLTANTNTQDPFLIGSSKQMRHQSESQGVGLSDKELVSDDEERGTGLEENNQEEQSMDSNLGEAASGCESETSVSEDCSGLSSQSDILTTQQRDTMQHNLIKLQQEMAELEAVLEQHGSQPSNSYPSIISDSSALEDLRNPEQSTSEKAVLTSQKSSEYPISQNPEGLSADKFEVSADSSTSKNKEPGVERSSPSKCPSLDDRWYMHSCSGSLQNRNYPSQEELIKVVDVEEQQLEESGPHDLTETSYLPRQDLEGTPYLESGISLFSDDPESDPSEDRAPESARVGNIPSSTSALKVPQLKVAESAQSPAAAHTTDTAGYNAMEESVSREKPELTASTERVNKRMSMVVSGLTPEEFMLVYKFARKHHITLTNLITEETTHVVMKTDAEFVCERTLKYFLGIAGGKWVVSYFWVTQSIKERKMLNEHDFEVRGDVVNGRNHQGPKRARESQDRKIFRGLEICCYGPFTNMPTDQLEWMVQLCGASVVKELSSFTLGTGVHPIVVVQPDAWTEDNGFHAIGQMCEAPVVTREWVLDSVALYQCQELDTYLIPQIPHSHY

C=C[C@@](C)(O)CC[C@@H]1C(C)=CC[C@@H]2C(C)(C)CCC[C@@]12C
pIC50 (A549): < 4.40
Activity (DU-145 [1]): 8.38%
pIC50 [2]: 4.09
Activity (PC-3 [3]): 66.46%
inhibition [4]: Active
Activity (PC-3 [5]): 2.48%
pIC50 [6]: 4.58
Activity (DU-145 [7]): inactive
Activity (PC-3 [8]): inactive
Activity [9]: Dose-dependent effect
inhibition (DU-145 [10]): inactive
Activity (PC-3 [11]): inactive
inhibition [12]: Active
Activity (DU-145 [13]): Active
Activity (PC-3 [14]): tde
Activity (DU-145 [15]): Active
inhibition [16]: Active
inhibition [17]: tde
Activity (DU-145 [18]): 67.97%
Activity (PC-3 [19]): 2.27%
Activity [20]: 10.9%
Activity [21]: 13.9%
pIC50 (K562): 4.80
Activity (DU-145 [22]): 8.73%
Activity (DU-145 [23]): Dose-dependent effect
inhibition [24]: tde
Activity [25]: Active
